Experimental data reported in ChEMBL document CHEMBL5724801, “EUbOPEN Chemogenomics Library - Multiplex” (2024).
Where “and” joins values, the source holds several entries; their conditions need not be identical. Equal values may be shown once.

What was measured:
[1] = tested on: Fibroblast; assay: Multiplex assay against human fibroblast; assay type: toxicity, cell-based
In short: (§1)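 Four dyes were applied at seeding to live cells: Hoechst33342, BioTracker Green Microtubule Cytoskeleton Dye, MitoTracker Red and Annexin V Alexa Fluor 680. Imaging after compound addition used a CQ1 microscope at 37°C and 5% CO2. CellPathfinder machine-learning gating then sorted cells into Hoechst high-intensity objects or normal cells, normal cells into healthy, pyknosed or fragmented nuclei, and pyknosed cells into mitotic or apoptotic, with tubulin, mitochondrial-mass and membrane-permeability phenotypes given as per cents of healthy-nucleus cells.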

[2] = tested on: U2OS; assay: Multiplex assay against U2OS; assay type: toxicity, cell-based; conditions: human; in short: as §1
[3] = 24 h, 10 µM, compound concentration 10 uM
[4] = 48 h, 1 µM, compound concentration 1 uM
[5] = 48 h, 10 µM, compound concentration 10 uM
[6] = 12 h, 1 µM, compound concentration 1 uM
[7] = 12 h, 10 µM, compound concentration 10 uM
[8] = 24 h, 1 µM, compound concentration 1 uM

With `CC[C@H](Nc1ncnc2[nH]cnc12)c1nc2cccc(F)c2c(=O)n1-c1ccccc1` [IDELALISIB] the “Population Apoptotic (%)” value [1, 3] was 8.33% and 21.88%, the “Population Fragmented Nuclei (%)” value [1, 3] was 9.91% and 5.37% and the “Population Healthy Nuclei (%)” value [1, 3] was 73.87% and 79.02%. The “Population Hoechst High Intensity Objects (%)” value [1, 3] was 0%, the “Population Membrane Permeable-Phenotype (%)” value [1, 3] was 9.15% and 6.79% and the “Population Mitochondria Different-Phenotype (%)” value [1, 3] was 15.24% and 12.35%. The “Population Mitotic Cells (%)” value [1, 3] was 91.67% and 78.12%, the “Population Normal (%)” value [1, 3] was 100% and the “Population Pyknosed Nuclei (%)” value [1, 3] was 16.22% and 15.61%. For the same compound, the “Population Tubulin-Different-Phenotype (%)” value [1, 3] was 46.95% and 64.2%, the “Total Cell Count” value [1, 3] was 222 and 205 and the “Population Apoptotic (%)” value [1, 4] was 40.74% and 37.5%. For the same compound, the “Population Fragmented Nuclei (%)” value [1, 4] was 8.52% and 5.13%, the “Population Healthy Nuclei (%)” value [1, 4] was 81.48% and 90.77% and the “Population Hoechst High Intensity Objects (%)” value [1, 4] was 7.22% and 0%. The “Population Membrane Permeable-Phenotype (%)” value [1, 4] was 1.36% and 3.39%, the “Population Mitochondria Different-Phenotype (%)” value [1, 4] was 11.36% and 3.39% and the “Population Mitotic Cells (%)” value [1, 4] was 59.26% and 62.5%. The “Population Normal (%)” value [1, 4] was 92.78% and 100%, the “Population Pyknosed Nuclei (%)” value [1, 4] was 10% and 4.1% and the “Population Tubulin-Different-Phenotype (%)” value [1, 4] was 9.09% and 16.95%. The “Total Cell Count” value [1, 4] was 291 and 195, the “Population Apoptotic (%)” value [1, 5] was 25% and 23.81% and the “Population Fragmented Nuclei (%)” value [1, 5] was 12.65% and 4.81%. For the same compound, the “Population Healthy Nuclei (%)” value [1, 5] was 82.45% and 85.1%, the “Population Hoechst High Intensity Objects (%)” value [1, 5] was 0% and the “Population Membrane Permeable-Phenotype (%)” value [1, 5] was 3.96% and 10.73%. For the same compound, the “Population Mitochondria Different-Phenotype (%)” value [1, 5] was 11.39% and 11.3%, the “Population Mitotic Cells (%)” value [1, 5] was 75% and 76.19% and the “Population Normal (%)” value [1, 5] was 100%. The “Population Pyknosed Nuclei (%)” value [1, 5] was 4.9% and 10.1%, the “Population Tubulin-Different-Phenotype (%)” value [1, 5] was 30.2% and 57.06% and the “Total Cell Count” value [1, 5] was 245 and 208. For the same compound, the “Population Apoptotic (%)” value [2, 6] was 50% and 55%, the “Population Fragmented Nuclei (%)” value [2, 6] was 1.02% and 4.85% and the “Population Healthy Nuclei (%)” value [2, 6] was 88.24% and 85.44%. For the same compound, the “Population Hoechst High Intensity Objects (%)” value [2, 6] was 0%, the “Population Membrane Permeable-Phenotype (%)” value [2, 6] was 1.45% and 1.7% and the “Population Mitochondria Different-Phenotype (%)” value [2, 6] was 0.29% and 7.39%. For the same compound, the “Population Mitotic Cells (%)” value [2, 6] was 50% and 45%, the “Population Normal (%)” value [2, 6] was 100% and the “Population Pyknosed Nuclei (%)” value [2, 6] was 10.74% and 9.71%. For the same compound, the “Population Tubulin-Different-Phenotype (%)” value [2, 6] was 3.19% and 1.14%, the “Total Cell Count” value [2, 6] was 391 and 206 and the “Population Apoptotic (%)” value [2, 7] was 33.33% and 37.5%. For the same compound, the “Population Fragmented Nuclei (%)” value [2, 7] was 1.17% and 2.76%, the “Population Healthy Nuclei (%)” value [2, 7] was 86.55% and 75.17% and the “Population Hoechst High Intensity Objects (%)” value [2, 7] was 0%. For the same compound, the “Population Membrane Permeable-Phenotype (%)” value [2, 7] was 10.47% and 14.68%, the “Population Mitotic Cells (%)” value [2, 7] was 66.67% and 62.5% and the “Population Normal (%)” value [2, 7] was 100%. The “Population Pyknosed Nuclei (%)” value [2, 7] was 12.28% and 22.07%, the “Total Cell Count” value [2, 7] was 342 and 145 and the “Population Apoptotic (%)” value [2, 8] was 46.94% and 30.77%. For the same compound, the “Population Fragmented Nuclei (%)” value [2, 8] was 1.87% and 2.83%, the “Population Healthy Nuclei (%)” value [2, 8] was 88.97% and 86.64% and the “Population Hoechst High Intensity Objects (%)” value [2, 8] was 0% and 0.4%. For the same compound, the “Population Membrane Permeable-Phenotype (%)” value [2, 8] was 0.84% and 2.34%, the “Population Mitochondria Different-Phenotype (%)” value [2, 8] was 0.21% and 5.14% and the “Population Mitotic Cells (%)” value [2, 8] was 53.06% and 69.23%. For the same compound, the “Population Normal (%)” value [2, 8] was 100% and 99.6%, the “Population Pyknosed Nuclei (%)” value [2, 8] was 9.16% and 10.53% and the “Population Tubulin-Different-Phenotype (%)” value [2, 8] was 1.68% and 0.47%. The “Total Cell Count” value [2, 8] was 535 and 248, the “Population Apoptotic (%)” value [2, 3] was 44.64% and 41.38% and the “Population Fragmented Nuclei (%)” value [2, 3] was 2.79% and 2.6%. For the same compound, the “Population Healthy Nuclei (%)” value [2, 3] was 84.19% and 78.57%, the “Population Hoechst High Intensity Objects (%)” value [2, 3] was 0% and the “Population Membrane Permeable-Phenotype (%)” value [2, 3] was 7.73% and 14.88%. For the same compound, the “Population Mitotic Cells (%)” value [2, 3] was 55.36% and 58.62%, the “Population Normal (%)” value [2, 3] was 100% and the “Population Pyknosed Nuclei (%)” value [2, 3] was 13.02% and 18.83%. For the same compound, the “Population Tubulin-Different-Phenotype (%)” value [2, 3] was 12.15% and 4.13%, the “Total Cell Count” value [2, 3] was 430 and 154 and the “Population Apoptotic (%)” value [2, 4] was 46.67% and 39.53%. The “Population Fragmented Nuclei (%)” value [2, 4] was 2.53% and 4.9%, the “Population Healthy Nuclei (%)” value [2, 4] was 87.97% and 84.56% and the “Population Hoechst High Intensity Objects (%)” value [2, 4] was 0%. For the same compound, the “Population Membrane Permeable-Phenotype (%)” value [2, 4] was 0.84% and 3.48%, the “Population Mitochondria Different-Phenotype (%)” value [2, 4] was 0.12% and 3.48% and the “Population Mitotic Cells (%)” value [2, 4] was 53.33% and 60.47%. The “Population Normal (%)” value [2, 4] was 100%, the “Population Pyknosed Nuclei (%)” value [2, 4] was 9.49% and 10.54% and the “Population Tubulin-Different-Phenotype (%)” value [2, 4] was 1.08% and 1.16%. For the same compound, the “Total Cell Count” value [2, 4] was 948 and 408, the “Population Apoptotic (%)” value [2, 5] was 55.68% and 62.86% and the “Population Fragmented Nuclei (%)” value [2, 5] was 2.47% and 5.05%. For the same compound, the “Population Healthy Nuclei (%)” value [2, 5] was 84.72% and 78.9%, the “Population Hoechst High Intensity Objects (%)” value [2, 5] was 0% and the “Population Membrane Permeable-Phenotype (%)” value [2, 5] was 3.78% and 8.72%. The “Population Mitotic Cells (%)” value [2, 5] was 44.32% and 37.14%, the “Population Normal (%)” value [2, 5] was 100% and the “Population Pyknosed Nuclei (%)” value [2, 5] was 12.81% and 16.06%. The “Population Tubulin-Different-Phenotype (%)” value [2, 5] was 5.33% and 5.23%.
